In general, inhibition in vivo refers to the drop in the measured response relative to a control, in per cent. As a reminder, the IC50 is the midpoint of a concentration-inhibition curve.

The source made the active and inactive calls. The rule behind the calls is not given here.

The values that follow come from ChEMBL document CHEMBL1138242, “Synthesis, crystal structure, and activity of pyrazole-based inhibitors of p38 kinase” (J Med Chem, 2007).

For test [1], the system named is Rattus norvegicus. Description: Inhibition of LPS-induced TNF production in rat pretreated at 20 mg/kg, po after […] by ELISA. It counts as functional. Background: In an ELISA, binding on a coated surface is turned into a signal by an enzyme label.
A further test deals with MAP kinase p38 (Homo sapiens, UniProt O15264+Q15759+Q16539+P53778). Description: Inhibition of p38 MAPK activity assessed as EGFR phosphorylation. It counts as protein assay.
The subject of test [2] is Rattus norvegicus. Description: Inhibition of LPS-induced TNF production in rat pretreated at 5 mg/kg, po after […] by ELISA. The class given is functional.
For test [3], the system named is Mus musculus. Briefly: Decrease of arthritis incidence in collagen-induced DBA/1 mouse at 30 mg/kg, po bid. The class given is functional, organism-based. More on the design: dose 30 mg/kg. In short, it runs like this:
(§1)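 Male DBA/1 mice; arthritis induced by subcutaneous type II chick collagen in Freund's adjuvant on days 1 and 21. Test agent given by oral gavage twice daily in Methocel/Tween, days 21-56. Weekly ip anti-TNF antibody served as comparator. Animals scored for signs of arthritis, with incidence compared with vehicle by logistic regression (p < 0.05); 8-10 mice per group.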

Test [4] has as its system Mus musculus. Description: Decrease of arthritis incidence in collagen-induced DBA/1 mouse at 15 mg/kg, po bid. Set-up: dose 15 mg/kg. The class given is functional, organism-based. The gist of the method:
as §1

Turning to `OC1CCCN(c2[nH]nc(-c3ccc(Cl)cc3)c2-c2ccncc2)C1` (stereo not drawn), the inhibition in vivo at 20 mg/kg with Rattus norvegicus [1] came out at 75%.

Turning to `CC1CN(c2[nH]nc(-c3ccc(Cl)cc3)c2-c2ccncc2)CCN1` (stereo not drawn), in the test on Rattus norvegicus [1], the inhibition in vivo at 20 mg/kg came out at 95%. On MAP kinase p38, the IC50 is 16 nM. In addition, the inhibition in vivo at 5 mg/kg with Rattus norvegicus [2] came out at 84%.

For the molecule `CN1CCN(c2[nH]nc(-c3ccc(Cl)cc3)c2-c2ccncc2)CC1`, the inhibition in vivo at 20 mg/kg with Rattus norvegicus [1] is 95%. In addition, the result with Mus musculus [3] and in the test with Mus musculus [4] was Active. Also, in the test with Rattus norvegicus [2], the inhibition in vivo at 5 mg/kg worked out at 98%. For `CC1CCN(c2[nH]nc(-c3ccc(Cl)cc3)c2-c2ccncc2)CC1`, in the test with Rattus norvegicus [1], the inhibition in vivo at 20 mg/kg was 16%.

As to `Clc1ccc(-c2n[nH]c(N3CCc4ccccc4C3)c2-c2ccncc2)cc1`, the inhibition in vivo at 20 mg/kg with Rattus norvegicus [1] came to 12%. On the same count and under the same terms, under `Clc1ccc(-c2n[nH]c(N3CCCC4CCCCC43)c2-c2ccncc2)cc1` (stereo not drawn) stands 33%; under `CC1CC(C)CN(c2[nH]nc(-c3ccc(Cl)cc3)c2-c2ccncc2)C1` (stereo not drawn), 53%. With `OC1CCN(c2[nH]nc(-c3ccc(Cl)cc3)c2-c2ccncc2)CC1`, the inhibition in vivo at 20 mg/kg in the test on Rattus norvegicus [1] worked out at 91%. In addition, the inhibition in vivo at 5 mg/kg in the test with Rattus norvegicus [2] was determined as 52%. Take `CC1CN(c2[nH]nc(-c3ccc(Cl)cc3)c2-c2ccncc2)CC(C)N1` (stereo not drawn): the inhibition in vivo at 20 mg/kg in the test with Rattus norvegicus [1] is 96%. Moreover, the inhibition in vivo at 5 mg/kg with Rattus norvegicus [2] came out at 93%. Take `Clc1ccc(-c2n[nH]c(N3CCC4CCCCC4C3)c2-c2ccncc2)cc1` (stereo not drawn): the inhibition in vivo at 20 mg/kg with Rattus norvegicus [1] was 11%. Same read-out and setting: for `Clc1ccc(-c2n[nH]c(N3CCN4CCC[C@H]4C3)c2-c2ccncc2)cc1` the value was 89%.
